FXIa inh 1536 – factor XIa (human) inhibition. P03951. purified FXIa, Boc-Glu-Ala-Arg-AMC fluorogenic substrate. inhibition, % at 5 µM. actives 0.14% (n = 220,000). AID 798;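 active means inhibition of at least 40%; inactive means inhibition below 40%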;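 further: fluorescence of freed AMC excited at 355 nm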
Furin inhibitor – inhibitors of human furin; P09958; purified furin, fluorogenic substrate cleavage; inhibition, % at 20 µM or 30 µM; actives 0.061% (n = 220,000); AID 463115; in the data active means inhibition above about 25%
thrombin 1536 – blocks human thrombin protease activity; actives 0.26% (n = 220,000); alpha-thrombin, Boc-VPR-AMC fluorogenic substrate cleavage; AID 1046; P00734; inhibition, % at 5 µM;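 active means inhibition at or above 40%; inactive means inhibition below 40%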
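signal = AMC fluorescence, 355/460 nm | material = human alpha-thrombin enzyme | control set = enzyme without compound as high, wells lacking enzyme as low | times = reaction at room temperature | read-out basis = percent inhibition scaled between no-compound controls and no-enzyme blanks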
Calb biofilm kill – mixtures killing C. albicans biofilm; inhibition, % at 7.6 µM; AID 1242; actives 0.02% (n = 120,000); C. albicans biofilm persisters + clotrimazole, fluorescence viability; primary screen in compound mixtures of four per well;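 further: compounds exposed to preformed 24 h biofilms for 48 h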
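Test system: C. albicans biofilms. Buffer or medium: RPMI/MOPS medium, pH 7.0. Timing: 48 h compound exposure at 37 °C. Technique: Alamar Blue fluorescence. Evaluation: percent inhibition of biofilm viability.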
FXIIa inh – factor XIIa (human) inhibition | actives 0.3% (n = 220,000) | inhibition, % at 5 µM | purified FXIIa, Boc-QGR-AMC fluorogenic substrate, 2 h; in the data active means inhibition above about 40%
Target sequence (P00748 20-372 limits assumed): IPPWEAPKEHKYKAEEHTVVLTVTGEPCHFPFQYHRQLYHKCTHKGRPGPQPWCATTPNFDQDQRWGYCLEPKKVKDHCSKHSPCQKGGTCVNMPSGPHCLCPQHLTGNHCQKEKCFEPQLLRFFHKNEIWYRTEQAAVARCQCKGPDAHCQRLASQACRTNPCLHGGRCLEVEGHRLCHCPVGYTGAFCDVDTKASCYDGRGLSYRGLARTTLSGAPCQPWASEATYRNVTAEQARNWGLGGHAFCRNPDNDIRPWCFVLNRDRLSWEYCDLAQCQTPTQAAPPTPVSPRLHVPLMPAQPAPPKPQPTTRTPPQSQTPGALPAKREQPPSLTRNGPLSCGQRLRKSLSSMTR
Target sequence (P00748 373-615 limits assumed): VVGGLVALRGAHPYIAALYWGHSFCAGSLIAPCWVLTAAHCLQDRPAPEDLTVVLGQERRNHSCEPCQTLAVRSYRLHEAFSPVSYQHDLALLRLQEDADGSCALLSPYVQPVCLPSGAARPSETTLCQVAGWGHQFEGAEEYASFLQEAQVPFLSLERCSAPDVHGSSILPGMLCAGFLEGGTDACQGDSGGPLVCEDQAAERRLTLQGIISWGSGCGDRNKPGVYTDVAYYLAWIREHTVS
KLK5 inh – blocks human kallikrein 5 protease activity; actives 0.59% (n = 210,000); inhibition, % at 5 µM; recombinant hK5, fluorogenic AMC substrate cleavage;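 active means inhibition of 40% or more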
Large screens that a line does not name were inactive. This is a sample that favours compounds with a hit; in the whole collection about 1.1% have one here.

CC(C)c1nnc(NC(=O)c2cnccn2)s1	thrombin 1536 41 (no result: Calb biofilm kill)
CC(C)Oc1ccc(N2CC(C(=O)NC3=NCCS3)CC2=O)cc1 (centres undefined)	thrombin 1536 41.4
Cc1c(-n2c(SC(C)C(=O)NC(N)=O)nc3ccccc3c2=O)c(=O)n(-c2ccccc2)n1C (centres undefined)	none (no result: FXIIa inh)
COc1ccc(CNC(=O)C/C(C)=N/NC(=O)c2cnccn2)cc1	none
CC1(C)CC(=O)C=C(C(=O)N2CCCC(C(=O)c3cccc(Cl)c3)C2)O1 (centres undefined)	none
CCc1nc2oc3cc(OC)ccc3c(=O)c2c(=O)n1Cc1ccccc1	KLK5 inh 48 (no result: Calb biofilm kill)
N/C(Cc1ccccc1Sc1ccccc1)=N\O	none
O=C(O)c1cc([N+](=O)[O-])ccc1NCCc1ccccc1	none
Cc1ccc(NC(=S)Nc2ccc(OC(F)F)c(Cl)c2)cc1F	none
CCCC(=O)Nc1ccc2oc(=O)ccc2c1	none
O=C(OCC(=O)N1CCc2ccccc2C1)c1cccnc1Cl	none
Cc1cc(C)c(C(CC(=O)c2cccs2)C(C#N)C#N)c(C)c1 (centres undefined)	none
CC(=O)Nc1nonc1NC(=O)CSc1ccccn1	FXIIa inh 70 (no result: Calb biofilm kill)
COc1ccc(NC(=O)c2ccc(COc3ccc(C)cc3)o2)cc1	none
Cc1ccnc(SCc2cc(=O)c(OC(=O)c3ccc(Cl)c([N+](=O)[O-])c3)co2)n1	Furin inhibitor 25
COc1ccc2c(c1OC)C(=O)OC2n1c(O)c(N=NC(C)=O)c2ccccc21 (centres undefined)	none
COc1ccc(C)cc1NC(=O)C1CCN(S(=O)(=O)c2cccc3cccnc23)CC1	none (no result: Calb biofilm kill)
Nc1nc(COc2ccccc2C=O)nc(Nc2ccccc2)n1	none
CC(=O)c1cccc(NC(=O)N2CCCC2C(=O)Nc2cccc(C)c2)c1 (centres undefined)	none (no result: Calb biofilm kill)
CC1(C)CC(=O)C=C(N=CC2=C(O)CC(C)(C)CC2=O)C1	none (no result: Calb biofilm kill)
O=C(Nc1ccccc1-c1nnn(CC(=O)N2CCc3ccccc3C2)n1)C1CCC1	KLK5 inh 56 (no result: Calb biofilm kill)
COc1ccc(S(=O)(=O)NC(CCSC)C(=O)NC2CCCCC2)cc1 (centres undefined)	KLK5 inh 41.3
O=C1CC(c2ccccc2)CC(O)=C1C=NCCN1CCN(C(=S)Nc2cccc(Cl)c2)CC1 (centres undefined)	KLK5 inh 44 (no result: Calb biofilm kill)
CC(C)N(CCCNC(=O)CC1Oc2ccccc2NC1=O)Cc1ccccc1 (centres undefined)	KLK5 inh 55 (no result: Calb biofilm kill)
COc1ccc([N+](=O)[O-])cc1/C=N/Nc1nn[nH]n1	none
O=C(O)CC(=O)Nc1ccccc1C(=O)O	FXIIa inh 68 (no result: Calb biofilm kill)
CCCOc1ccc(N2CC(C(=O)Nc3ncccc3C)CC2=O)cc1 (centres undefined)	none (no result: Calb biofilm kill)
N/C(=N\c1nc2ccccc2o1)NC(=O)c1ccccc1NC(=O)c1ccccc1	thrombin 1536 52.1 (no result: Calb biofilm kill)
Cc1csc(NC(=O)C(CC(C)C)NS(=O)(=O)c2ccc3c(c2)oc(=O)n3C)n1 (centres undefined)	FXIIa inh 107, KLK5 inh 55 (no result: Calb biofilm kill)
CC(C)OCCCn1c(=S)[nH]c2cc3c(cc2c1=O)OCO3	thrombin 1536 44, KLK5 inh 45 (no result: Calb biofilm kill)
COc1ccc(OC)c(CN2CCN(C(=O)c3cccc4ccccc34)CC2)c1	KLK5 inh 44 (no result: Calb biofilm kill)
CCC(C)NC(=O)C1CCCN1S(=O)(=O)c1ccc(Cl)cc1 (centres undefined)	none
Cc1c(C(=O)N2CCC(C(N)=O)CC2)sc(N)c1C#N	thrombin 1536 104, KLK5 inh 107 (no result: Calb biofilm kill)
Cc1nn(C)c(C)c1/C=C(/C(=O)C(C)(C)C)n1cncn1	none
COc1cc(NC(=O)CN(C)S(=O)(=O)c2ccc3c(c2)CCC(=O)N3)cc(OC)c1	KLK5 inh 48.9 (no result: Calb biofilm kill)
Cn1c(N)c(C(=O)COC(=O)c2ccc(Cl)c(S(=O)(=O)N3CCCC3)c2)c(=O)n(C)c1=O	none
CN(CC1CCCO1)S(=O)(=O)c1ccc(C(=O)Nc2nc3cc4c(cc3s2)OCO4)cc1 (centres undefined)	none (no result: FXIa inh 1536, thrombin 1536, Calb biofilm kill, FXIIa inh, KLK5 inh)
CC(C)c1ccccc1NC(=O)CC1(CC(=O)O)CCCC1	none
Cc1nn(C)cc1NC(=O)CC12CC3CC(CC(C3)C1)C2	KLK5 inh 52
Cc1ccc2c(c1)C1(C(=O)N2C)N2CC3(C)CN1CC(C)(C2)C3=O (centres undefined)	none (no result: Calb biofilm kill)
COC(=O)c1ccc(NC(=O)CC2C(=O)N(C)C(=S)N2Cc2ccc(S(N)(=O)=O)cc2)cc1 (centres undefined)	KLK5 inh 54
COc1ccc(CNC(=O)C2CCCN(S(=O)(=O)c3cc(C)ccc3OC)C2)cc1 (centres undefined)	none (no result: Calb biofilm kill)

Assay outcomes (PubChem)
